# Source: publication PMC7318171 (Journal of Clinical Pharmacology, 2020)
# Key:
# [1] = cited from earlier work
# [2] = target: T1, breast cancer resistance protein (Homo sapiens, UniProt Q9UNQ0); experiment: Efflux transporter substrate assessment in vitro, BCRP; format: in vitro ADME
# T1 sequence (Q9UNQ0 1-655): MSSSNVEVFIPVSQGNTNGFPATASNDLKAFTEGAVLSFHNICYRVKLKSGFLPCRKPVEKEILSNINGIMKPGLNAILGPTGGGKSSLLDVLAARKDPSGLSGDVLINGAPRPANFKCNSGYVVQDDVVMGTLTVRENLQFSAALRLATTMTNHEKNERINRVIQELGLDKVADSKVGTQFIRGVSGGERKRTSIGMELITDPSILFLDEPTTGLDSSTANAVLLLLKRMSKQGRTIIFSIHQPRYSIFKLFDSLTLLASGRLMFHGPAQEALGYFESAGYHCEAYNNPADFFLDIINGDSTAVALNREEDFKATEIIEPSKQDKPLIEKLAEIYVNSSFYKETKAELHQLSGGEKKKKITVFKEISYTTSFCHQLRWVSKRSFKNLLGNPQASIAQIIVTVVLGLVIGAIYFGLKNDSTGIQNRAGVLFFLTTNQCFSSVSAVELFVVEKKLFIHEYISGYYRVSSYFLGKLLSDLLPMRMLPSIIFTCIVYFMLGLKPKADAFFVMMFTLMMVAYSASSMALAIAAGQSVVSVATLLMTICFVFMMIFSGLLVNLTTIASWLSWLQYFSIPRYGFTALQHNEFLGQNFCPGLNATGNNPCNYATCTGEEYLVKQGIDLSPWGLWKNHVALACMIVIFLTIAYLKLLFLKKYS
# [3] = target: T2, organic cation transporter 1 (Homo sapiens, UniProt O15245); experiment: Hepatic uptake transporter substrate assessment, OCT1; format: in vitro ADME
# T2 sequence (O15245 1-554): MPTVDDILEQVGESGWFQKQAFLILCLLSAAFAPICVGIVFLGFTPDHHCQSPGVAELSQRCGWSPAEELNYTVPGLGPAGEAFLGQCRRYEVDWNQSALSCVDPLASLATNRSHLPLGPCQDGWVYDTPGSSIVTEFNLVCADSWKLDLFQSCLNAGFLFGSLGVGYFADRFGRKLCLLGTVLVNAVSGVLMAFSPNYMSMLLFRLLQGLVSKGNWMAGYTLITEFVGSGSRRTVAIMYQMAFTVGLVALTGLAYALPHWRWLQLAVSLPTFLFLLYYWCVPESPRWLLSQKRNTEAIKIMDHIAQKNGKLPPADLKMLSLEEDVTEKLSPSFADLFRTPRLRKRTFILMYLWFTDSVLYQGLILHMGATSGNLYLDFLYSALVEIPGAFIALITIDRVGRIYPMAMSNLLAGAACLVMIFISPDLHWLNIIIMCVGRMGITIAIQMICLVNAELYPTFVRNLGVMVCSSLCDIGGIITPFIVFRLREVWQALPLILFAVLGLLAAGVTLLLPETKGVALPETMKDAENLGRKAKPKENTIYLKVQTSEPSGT
# Absolute bioavailability = format: in vivo; conditions: human, plasma
# [4] = target: T3, organic anion–transporting polypeptide 1B3 (Homo sapiens, UniProt Q9NPD5); experiment: Hepatic uptake transporter substrate assessment, OATP1B3; format: in vitro ADME
# T3 sequence (Q9NPD5 1-702): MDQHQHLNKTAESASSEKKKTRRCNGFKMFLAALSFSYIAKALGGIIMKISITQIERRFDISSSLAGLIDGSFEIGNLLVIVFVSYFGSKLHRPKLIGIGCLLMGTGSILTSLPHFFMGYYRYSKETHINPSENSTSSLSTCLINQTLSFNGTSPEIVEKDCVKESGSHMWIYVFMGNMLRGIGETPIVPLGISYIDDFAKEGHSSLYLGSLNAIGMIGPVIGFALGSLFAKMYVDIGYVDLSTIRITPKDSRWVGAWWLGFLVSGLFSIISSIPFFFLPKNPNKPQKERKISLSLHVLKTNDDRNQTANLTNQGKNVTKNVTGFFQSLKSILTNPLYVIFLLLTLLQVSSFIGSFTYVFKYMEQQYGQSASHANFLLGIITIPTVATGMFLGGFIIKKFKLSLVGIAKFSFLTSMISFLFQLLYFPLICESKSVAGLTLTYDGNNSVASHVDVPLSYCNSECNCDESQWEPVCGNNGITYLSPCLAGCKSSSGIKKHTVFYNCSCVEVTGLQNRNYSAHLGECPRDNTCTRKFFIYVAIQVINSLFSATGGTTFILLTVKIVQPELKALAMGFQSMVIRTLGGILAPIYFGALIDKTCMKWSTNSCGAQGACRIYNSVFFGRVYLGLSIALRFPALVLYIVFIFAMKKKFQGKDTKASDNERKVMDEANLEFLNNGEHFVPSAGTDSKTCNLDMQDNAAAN
# [5] = target: T4, organic anion–transporting polypeptide 1B1 (Homo sapiens, UniProt Q9Y6L6); experiment: Hepatic uptake transporter substrate assessment, OATP1B1; format: in vitro ADME
# T4 sequence (Q9Y6L6 1-691): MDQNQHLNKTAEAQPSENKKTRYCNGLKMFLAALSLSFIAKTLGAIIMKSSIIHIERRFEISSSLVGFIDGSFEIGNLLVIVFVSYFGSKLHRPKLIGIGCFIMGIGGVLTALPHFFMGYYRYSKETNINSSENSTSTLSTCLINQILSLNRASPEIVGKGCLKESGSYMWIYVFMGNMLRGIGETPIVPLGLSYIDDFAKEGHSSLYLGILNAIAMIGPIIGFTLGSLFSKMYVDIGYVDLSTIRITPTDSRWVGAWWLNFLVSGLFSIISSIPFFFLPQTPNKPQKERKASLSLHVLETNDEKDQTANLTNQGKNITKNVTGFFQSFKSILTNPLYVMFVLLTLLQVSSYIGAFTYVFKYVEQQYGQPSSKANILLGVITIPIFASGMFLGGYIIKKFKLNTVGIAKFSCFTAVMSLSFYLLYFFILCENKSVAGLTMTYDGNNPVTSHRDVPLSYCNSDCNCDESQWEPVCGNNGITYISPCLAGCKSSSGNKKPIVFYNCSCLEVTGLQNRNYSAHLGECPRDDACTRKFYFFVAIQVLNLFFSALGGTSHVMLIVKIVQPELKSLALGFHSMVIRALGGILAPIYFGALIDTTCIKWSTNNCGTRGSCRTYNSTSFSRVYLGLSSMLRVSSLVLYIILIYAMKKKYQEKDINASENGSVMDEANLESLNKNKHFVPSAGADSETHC
# [6] = Biopharmaceutic properties; format: physicochemical
# [7] = Mass balance study with 14C-labeled abemaciclib; format: in vivo, human
# [8] = cited from earlier work; remark: listed apart in the source
# [9] = Rifampin interaction study; format: in vivo, human
# In short: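 Single oral 200‑mg dose given alone and again with rifampin 600 mg once daily. Plasma levels of parent and active metabolites were measured in both arms, and mean concentration–time profiles are shown with SDs. Cmax and AUC0‑∞ were taken, with Tmax as median (min‑max). The interaction was expressed as with/without‑rifampin ratios of AUC0‑∞ and Cmax.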
# CDK4/cyclin D1 = conditions: read-out: CDK4/cyclin D1 half‐maximal inhibitory concentration, mean ± SD; measured in vitro; cited from earlier work
# [10] = Clarithromycin interaction study; format: in vivo; conditions: both, human, plasma, po, 50 mg
# P‐glycoprotein = P‐glycoprotein (Homo sapiens, UniProt P08183); experiment: Efflux transporter substrate assessment in vitro, P-glycoprotein; format: in vitro ADME
# Chain of P‐glycoprotein (P08183 whole entry): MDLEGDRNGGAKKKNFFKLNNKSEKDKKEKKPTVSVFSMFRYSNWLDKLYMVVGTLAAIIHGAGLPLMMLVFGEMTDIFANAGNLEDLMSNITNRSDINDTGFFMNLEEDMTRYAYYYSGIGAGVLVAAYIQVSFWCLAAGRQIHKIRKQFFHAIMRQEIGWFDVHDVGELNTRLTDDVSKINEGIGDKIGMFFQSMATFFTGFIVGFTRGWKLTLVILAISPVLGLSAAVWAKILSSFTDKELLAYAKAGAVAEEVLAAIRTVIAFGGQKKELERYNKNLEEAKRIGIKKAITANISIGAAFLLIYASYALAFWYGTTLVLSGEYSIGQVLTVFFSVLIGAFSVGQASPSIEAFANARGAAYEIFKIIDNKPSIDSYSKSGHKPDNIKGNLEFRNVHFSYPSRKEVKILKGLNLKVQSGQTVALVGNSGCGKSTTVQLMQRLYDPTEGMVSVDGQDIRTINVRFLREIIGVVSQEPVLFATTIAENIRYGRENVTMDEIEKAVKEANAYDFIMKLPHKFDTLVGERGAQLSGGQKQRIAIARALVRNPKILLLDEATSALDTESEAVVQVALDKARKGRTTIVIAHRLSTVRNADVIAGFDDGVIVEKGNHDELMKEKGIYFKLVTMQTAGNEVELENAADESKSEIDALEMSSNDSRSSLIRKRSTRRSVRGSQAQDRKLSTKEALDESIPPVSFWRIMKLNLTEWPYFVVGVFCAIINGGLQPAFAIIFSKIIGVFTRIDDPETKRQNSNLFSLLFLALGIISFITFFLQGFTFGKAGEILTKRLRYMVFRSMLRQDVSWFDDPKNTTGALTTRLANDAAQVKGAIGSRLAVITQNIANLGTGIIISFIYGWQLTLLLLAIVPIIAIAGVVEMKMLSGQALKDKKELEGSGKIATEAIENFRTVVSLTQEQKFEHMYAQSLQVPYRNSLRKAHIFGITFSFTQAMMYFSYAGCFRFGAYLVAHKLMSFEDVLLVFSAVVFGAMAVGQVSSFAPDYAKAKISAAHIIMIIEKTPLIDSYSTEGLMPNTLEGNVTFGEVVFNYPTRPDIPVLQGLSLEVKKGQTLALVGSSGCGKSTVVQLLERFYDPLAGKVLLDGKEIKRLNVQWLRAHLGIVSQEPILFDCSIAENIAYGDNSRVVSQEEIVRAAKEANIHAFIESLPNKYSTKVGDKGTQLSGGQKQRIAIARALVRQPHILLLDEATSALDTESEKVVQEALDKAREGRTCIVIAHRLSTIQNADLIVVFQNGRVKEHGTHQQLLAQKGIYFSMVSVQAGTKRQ
# [11] = PBPK model input and disposition parameters
# [12] = Measured physicochemical properties
# [13] = Fraction unbound in plasma; format: in vitro ADME; conditions: human
# [14] = both, human, plasma, po, 200 mg
structure (smiles),measurement,setting,value
Cc1ncc2n1-c1ccc(Cl)cc1C(c1ccccc1F)=NC2 [Midazolam],increase in AUC extrapolated to infinity,[1]; IV midazolam with clarithromycin,3.5 fold
COc1ccccc1Oc1c(NS(=O)(=O)c2ccc(C(C)(C)C)cc2)nc(-c2ncccn2)nc1OCCO [Bosentan],Cmax ratio with and without ketoconazole,"[1]; bosentan 125 mg BID 5 days, ketoconazole 200 mg QD",1.62
CCN1CCN(Cc2ccc(Nc3ncc(F)c(-c4cc(F)c5nc(C)n(C(C)C)c5c4)n3)nc2)CC1 [Abemaciclib],substrate of breast cancer resistance protein,[2],substrate
same,substrate of organic cation transporter 1,[3],not substrates
same,half-life,Absolute bioavailability,29.3 h
same,Vd,"Absolute bioavailability; iv, 0.4 mg",8.93 L/kg
same,clearance,"Absolute bioavailability; iv, 0.4 mg",400 mL/min
same,substrate of organic anion–transporting polypeptide 1B3,[4],not substrates
same,substrate of organic anion–transporting polypeptide 1B1,[5],not substrates
same,permeability (in words),[6],high permeability
same,solubility (in words),[6],high solubility
same,percentage of parent in feces,[7]; 14C study,6.76%
same,radioactivity excreted in urine,[7]; human mass balance study,4%
same,CL renal,"[7]; human, urine, oral, 150 mg",16.7 mL/min
same,Fa (fraction absorbed),"[7]; oral dose, estimated from mass balance study, equation 1",0.91
same,increase of AUC by a high‐fat and high‐calorie meal,[8]; abemaciclib and active species,9%
same,AUC,[9]; [14],4.57 µg·h/mL
same,Cmax,[9]; [14],0.134 µg/mL
same,Tmax,[9]; [14],8 h
same,half-life,[9]; [14],25.2 h
same,decrease of AUC,"[9]; with rifampin, observed",95%
same,AUC,[10],2.23 µg·h/mL
same,Cmax,[10],0.07 µg/mL
same,Tmax,[10],4.03 h
same,half-life,[10],28.8 h
same,substrate of P‐glycoprotein,P‐glycoprotein,substrate
same,FG in the PBPK model,[11]; 200‐mg dose,0.74
same,"FG (fraction escaping first‐pass metabolism in the gut), calculated","[11]; 200‐mg oral dose, equation 5",approximately 0.77
same,FH (fraction escaping first‐pass metabolism in the liver),"[11]; 200‐mg oral dose, equations 2-4",0.64
same,logP,[12]; octanol/water,3.36
same,pKa,[12]; pKa 2 (basic),4.48
same,fraction unbound,[13],0.0557
